These results are taken from PMC6900552 (Acta Pharmaceutica Sinica. B, 2019).

Where two headings read alike, the source gives them in different places.

For series [1], the system named is HepG2 cells. Briefly: DiI-LDL uptake assay. Particulars: 5 μmol/L, 24 h, then 20 μg/mL DiI-LDL 4 h, fold of vehicle. It counts as cell-based, human. The method in brief:
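Washes: PBS/0.4% albumin ×2, PBS ×3. Isopropanol extraction 20 min RT; fluorescence ex 520/em 570 nm; residual cells lysed in 0.5 mol/L NaOH for protein determination.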

For series [2], the system named is PCSK9 mRNA. Particulars: read-out: IC50 of decreasing PCSK9 mRNA level; cited from earlier work.
The conditions of series [3]: 32 hypercholesterolemic patients, 3 months of treatment; cited from earlier work.
For series [4] the following is noted: cited from earlier work.
The target in series [5] is beta-1 adrenergic receptor (Homo sapiens, UniProt P08588). Briefly: Calcium mobilization assay, β1 adrenergic receptor antagonist activity. It counts as cell-based. Conditions: HEK293 β1-AR/Gα16 cells. The method in brief:
(§1)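 HEK293 cells stably co-expressing the receptor and Gα16 were seeded in 96-well plates and grown 24 h. Cells were loaded with 2 μmol/L Fluo-4 AM in HBSS (pH 7.4, BSA 5 g/L, sulfinpyrazone 250 μmol/L) at 37 °C for 45 min. Test compound was added for 10 min at RT, then the respective agonist. Calcium signal was read at ex 485/em 525 nm. IC50 came from nonlinear-regression dose–response curves.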
For orientation: Calcium assays in cells follow changes in intracellular calcium, usually with a dye or a luminescent sensor.

Series [6] addresses dopamine D1 (Homo sapiens, UniProt P21728). Briefly: Calcium mobilization assay, dopamine D1 antagonist activity. It counts as cell-based. Conditions: HEK293 D1/Gα16 cells. The method in brief:
as §1

Series [7] addresses dopamine D2 (Homo sapiens, UniProt P14416). Briefly: Calcium mobilization assay, dopamine D2 antagonist activity. It counts as cell-based. Conditions: HEK293 D2/Gα16 cells. The method in brief: as §1
For series [8], the target named is serotonin 5-HT1B receptor (Homo sapiens, UniProt P28222). Briefly: Whole-cell binding assay, 5-HT1B. The method in brief:
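CHO-K1 cells stably expressing 5-HT1B were seeded at 3 × 10⁴ cells/well and assayed 24 h later. Cells were incubated overnight at 4 °C with 1 nmol/L ³H-GR125743 or ³H-mesulergine plus unlabeled test compound (1.28 nmol/L–100 μmol/L). They were then washed with ice-cold PBS and lysed (PBS, 20 mmol/L Tris-HCl, 1% Triton X-100, pH 7.4). Bound radioactivity was scintillation-counted, and IC50 came from nonlinear regression.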

Series [9] can be described thus: Pharmacokinetic profiles in male hamsters. It counts as in vivo. Particulars: hamster, serum. The method in brief:
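Male hamsters, n = 3 per group, received test compound either at 20 mg/kg by oral gavage in 0.5% CMC-Na or at 10 mg/kg i.v. in 5% DMSO/10% cremophor EL/85% saline. Blood was drawn at 0, 0.5, 1, 2, 4, 6, 8, 10, 12 and 24 h, and serum was separated at 4000×g for 10 min. Serum levels were measured by LC/MS/MS. Parameters are averages of three runs.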

A short description of series [10]: In vivo cholesterol-lowering assay in HFD-induced hyperlipidemic hamsters. Particulars: 21 days, vs HFD control. More on the design: species or system Syrian hamster. The method in brief: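 Male Syrian hamsters (100–120 g) were acclimatized 7 days, then fed a high-fat diet (0.5% cholesterol) for 1 week. They were randomized to groups of n = 7. Test compound (30 mg/kg) or fenofibrate positive control (100 mg/kg) was given by daily oral gavage for 21 days; controls received 0.5% CMC-Na vehicle. After a 15 h fast, serum was taken under anesthesia and TC and LDL-C were measured by kit. Mean ± SEM.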

Series [11] concerns LDLR. Description: Western blot analysis of LDLR expression in HepG2 cells. It counts as cell-based, human. Conditions: 5 μmol/L, 24 h.
Series [12] deals with hERG channel (Homo sapiens, UniProt Q12809). Description: hERG testing. It counts as cell-based. The method in brief: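 FluxOR thallium-flux assay in CHO-hERG-ZG cells kept under G418 and hygromycin B (100 μg/mL each). Cells were plated and held 30 min at RT in the dark, then 16–18 h at 37 °C. Dye loading ran 90 min at RT in the dark, then the medium was swapped for assay buffer and compound added for 20 min at RT in the dark. Fluorescence was recorded every 2 s to 10 s; stimulus buffer was added at 10 s, then recording continued every 1 s to 180 s.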
In general terms: Block of hERG is tested as a sign of cardiac risk.

Series [13] relates to PCSK9. Description: PCSK9 ELISA in HepG2 cells. It counts as cell-based, human. Conditions: read-out: IC50 of PCSK9 protein expression, 24 h.
Series [14] concerns PCSK9 mRNA. Description: Real-time PCR of PCSK9 mRNA in HepG2 cells. It counts as cell-based. Particulars: Homo sapiens, HepG2, 24 h, read-out: IC50 of PCSK9 mRNA expression.

Chain of dopamine D1 (P21728 whole entry): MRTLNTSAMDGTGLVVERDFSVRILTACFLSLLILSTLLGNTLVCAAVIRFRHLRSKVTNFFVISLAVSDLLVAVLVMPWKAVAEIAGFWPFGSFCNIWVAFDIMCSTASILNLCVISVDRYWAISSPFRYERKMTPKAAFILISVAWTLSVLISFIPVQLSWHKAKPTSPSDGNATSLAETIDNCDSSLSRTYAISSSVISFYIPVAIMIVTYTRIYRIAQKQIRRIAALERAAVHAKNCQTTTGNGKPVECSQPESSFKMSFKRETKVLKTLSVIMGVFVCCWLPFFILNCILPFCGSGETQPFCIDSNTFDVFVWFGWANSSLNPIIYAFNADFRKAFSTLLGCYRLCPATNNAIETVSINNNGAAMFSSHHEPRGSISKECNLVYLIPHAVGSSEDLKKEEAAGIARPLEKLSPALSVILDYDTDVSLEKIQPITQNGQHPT
Chain of beta-1 adrenergic receptor (P08588 whole entry, species assumed): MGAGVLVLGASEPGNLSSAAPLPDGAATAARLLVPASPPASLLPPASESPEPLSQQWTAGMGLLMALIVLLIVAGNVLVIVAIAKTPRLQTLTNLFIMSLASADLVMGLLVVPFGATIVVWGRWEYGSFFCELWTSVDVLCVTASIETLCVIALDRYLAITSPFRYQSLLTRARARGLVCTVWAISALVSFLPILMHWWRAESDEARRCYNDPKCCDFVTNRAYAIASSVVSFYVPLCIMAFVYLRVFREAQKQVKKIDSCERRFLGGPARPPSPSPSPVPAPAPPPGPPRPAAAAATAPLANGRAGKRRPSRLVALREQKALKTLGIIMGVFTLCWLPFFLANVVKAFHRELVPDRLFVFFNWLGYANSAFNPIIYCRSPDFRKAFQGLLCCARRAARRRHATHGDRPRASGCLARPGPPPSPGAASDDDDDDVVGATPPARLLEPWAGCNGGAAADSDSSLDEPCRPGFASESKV
Chain of dopamine D2 (P14416 whole entry): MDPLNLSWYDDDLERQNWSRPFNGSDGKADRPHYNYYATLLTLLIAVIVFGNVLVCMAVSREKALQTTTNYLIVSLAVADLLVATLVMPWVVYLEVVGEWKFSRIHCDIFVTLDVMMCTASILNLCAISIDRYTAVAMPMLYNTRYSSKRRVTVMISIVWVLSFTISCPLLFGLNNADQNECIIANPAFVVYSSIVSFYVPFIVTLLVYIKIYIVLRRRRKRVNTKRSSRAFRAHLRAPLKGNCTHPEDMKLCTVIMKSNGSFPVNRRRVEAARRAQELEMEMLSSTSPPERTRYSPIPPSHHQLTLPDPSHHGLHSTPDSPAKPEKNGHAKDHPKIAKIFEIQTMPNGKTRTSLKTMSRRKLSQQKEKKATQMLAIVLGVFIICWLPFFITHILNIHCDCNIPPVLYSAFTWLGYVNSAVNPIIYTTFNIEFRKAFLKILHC
Chain of serotonin 5-HT1B receptor (P28222 whole entry): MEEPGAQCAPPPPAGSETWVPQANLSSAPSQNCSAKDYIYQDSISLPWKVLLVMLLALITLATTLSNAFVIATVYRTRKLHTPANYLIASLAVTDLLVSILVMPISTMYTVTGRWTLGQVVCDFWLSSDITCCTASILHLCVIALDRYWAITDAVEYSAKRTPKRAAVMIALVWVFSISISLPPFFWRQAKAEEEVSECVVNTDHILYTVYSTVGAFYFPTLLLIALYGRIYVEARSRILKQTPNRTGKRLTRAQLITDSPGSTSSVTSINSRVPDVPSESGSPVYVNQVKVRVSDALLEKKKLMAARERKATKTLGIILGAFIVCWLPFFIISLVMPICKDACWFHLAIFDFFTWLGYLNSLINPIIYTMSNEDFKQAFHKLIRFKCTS
Chain of hERG channel (Q12809 whole entry): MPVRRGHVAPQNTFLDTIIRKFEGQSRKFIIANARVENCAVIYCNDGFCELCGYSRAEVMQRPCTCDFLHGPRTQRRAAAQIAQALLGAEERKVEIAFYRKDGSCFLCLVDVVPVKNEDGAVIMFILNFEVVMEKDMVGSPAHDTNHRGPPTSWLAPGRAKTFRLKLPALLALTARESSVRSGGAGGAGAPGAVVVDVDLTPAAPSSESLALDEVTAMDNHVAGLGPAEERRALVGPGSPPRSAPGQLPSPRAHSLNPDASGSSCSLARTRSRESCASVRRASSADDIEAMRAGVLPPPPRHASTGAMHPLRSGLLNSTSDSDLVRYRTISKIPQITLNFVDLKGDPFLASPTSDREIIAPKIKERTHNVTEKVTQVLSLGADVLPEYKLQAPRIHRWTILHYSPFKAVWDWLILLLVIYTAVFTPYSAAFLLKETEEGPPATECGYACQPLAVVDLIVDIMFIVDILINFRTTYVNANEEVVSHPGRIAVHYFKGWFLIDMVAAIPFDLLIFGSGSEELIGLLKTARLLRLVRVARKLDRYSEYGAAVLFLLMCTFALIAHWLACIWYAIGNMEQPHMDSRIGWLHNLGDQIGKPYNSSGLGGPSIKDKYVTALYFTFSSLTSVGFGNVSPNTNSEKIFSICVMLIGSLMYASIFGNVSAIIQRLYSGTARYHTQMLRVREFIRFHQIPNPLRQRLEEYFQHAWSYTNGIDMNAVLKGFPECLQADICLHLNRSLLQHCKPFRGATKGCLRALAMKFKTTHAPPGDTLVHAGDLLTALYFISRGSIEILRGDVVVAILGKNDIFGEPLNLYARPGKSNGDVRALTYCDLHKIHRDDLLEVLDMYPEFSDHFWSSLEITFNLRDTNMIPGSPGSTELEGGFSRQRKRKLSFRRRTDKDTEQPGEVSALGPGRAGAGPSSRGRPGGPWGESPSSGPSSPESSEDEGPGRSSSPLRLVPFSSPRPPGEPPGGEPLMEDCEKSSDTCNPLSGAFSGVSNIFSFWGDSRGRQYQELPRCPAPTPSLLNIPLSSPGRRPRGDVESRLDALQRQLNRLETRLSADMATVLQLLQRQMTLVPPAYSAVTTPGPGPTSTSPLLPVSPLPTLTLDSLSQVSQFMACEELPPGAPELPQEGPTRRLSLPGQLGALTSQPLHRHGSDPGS

In general, IC50 refers to the concentration that inhibits the measured activity by half. `COc1ccc2cc3[n+](cc2c1OC)CCc1cc2c(cc1-3)OCO2` [Berberine]: the “DiI-LDL uptake rate (compared to vehicle, mean±SEM)” value in series [1] is on record as 1.38±0.03. Moreover, the IC50 in [2] was 8.04 µM. Further, in series [3], the “reduction of LDL-C” value is given as 25% and the “reduction of serum total cholesterol (TC)” value was 29%. For the same compound, in [4], the “bioavailability (F)” value was under 1% and the oral bioavailability is reported as about 0%.

`COc1cc2c(cc1OCc1ccccc1F)C1Cc3c(n(CO)c4ccccc34)CN1CC2` (centres unmarked) [Compound 8, (2-((2-Fluorobenzyl)oxy)-3-methoxy-5,6,14,14a-tetrahydroindolo[3′,2′:4,5]pyrido[2,1-a]isoquinolin-9(8H)-yl)methanol]: the “DiI-LDL uptake rate (compared to vehicle, mean±SEM)” value in series [1] was determined as 1.04±0.04. Further, the half-maximal inhibitory concentration (IC50) in series [5] was over 100 µM; in series [6] it was 5.56 ± 0.08 µM; in series [7], 17.9 ± 0.86 µM; in series [8], 47.2 ± 1.22 µM.

`COc1ccc2c(c1)c1c(n2CO)CN2CCc3cc(OC)c(OCc4ccc(F)cc4)cc3C2C1` (centres unmarked) [Compound 18, (2-((4-Fluorobenzyl)oxy)-3,12-dimethoxy-5,6,14,14a-tetrahydroindolo[3′,2′:4,5]pyrido[2,1-a]isoquinolin-9(8H)-yl)methanol]: the IC50 is about 100 µM in series [5], 1.71 ± 0.1 µM in series [6], over 100 µM in series [7] and over 100 µM in [8].

On to `COc1ccc2c(c1)c1c(n2CO)CN2CCc3cc(OC)c(OCC(F)(F)F)cc3C2C1` (centres unmarked) [Compound 21, (3,12-Dimethoxy-2-(2,2,2-trifluoroethoxy)-5,6,14,14a-tetrahydroindolo[3′,2′:4,5]pyrido[2,1-a]isoquinolin-9(8H)-yl)methanol], for which the “DiI-LDL uptake rate (compared to vehicle, mean±SEM)” value in series [1] is listed as 1.45±0.04^∗∗. The half-maximal inhibitory concentration (IC50) is about 100 µM in [5], 2.35 ± 0.07 µM in series [6], about 50 µM in [7] and over 100 µM in [8].

In general, AUC(0-inf) refers to the area under the concentration-time curve extrapolated to infinity. A high value points to more exposure. The term MRT denotes a mean duration of stay, worked out from the concentration-time curve. What is called clearance is the volume of plasma or blood freed of the substance per unit of time. A low value points to a low capacity for elimination. The term half-life denotes the time in which the quantity being followed falls by half. Read a high half-life as slow loss. The term bioavailability denotes dose-corrected exposure relative to a reference, in per cent. Lower therefore signals poor availability. The term Cmax denotes the highest concentration seen after dosing. For `COc1ccc2c(c1)c1c(n2CO)CN2CCc3cc(OCc4ccccc4)c(OC)cc3C2C1` (centres unmarked) [Compound 22, (3-(Benzyloxy)-2,12-dimethoxy-5,6,14,14a-tetrahydroindolo[3′,2′:4,5]pyrido[2,1-a]isoquinolin-9(8H)-yl)methanol], the 50% inhibitory concentration (IC50) in series [5] was at least 100 µM; in [6], about 100 µM; in series [7] it was at least 100 µM; in series [8], 13.4 ± 0.51 µM; in [12], 7.99 µM; in [13] it was 1.34 µM. Moreover, the 50% inhibitory concentration (IC50) in series [14] amounted to 1.1 µM. In addition, the area under the curve AUC(0-inf) is 2090 ng·h/mL in [9] (iv, 10 mg/kg) and 1000 ng·h/mL in [9] (po, 20 mg/kg). Besides, the MRT in [9] (iv, 10 mg/kg) is 4.13 h; in [9] (po, 20 mg/kg), 10.3 h. The compound further came in with a clearance in series [9] (iv, 10 mg/kg) of 84.1 mL/min/kg. Also, the half-life in [9] (iv, 10 mg/kg) was 3.61 h; in series [9] (po, 20 mg/kg), 6.35 h. This compound showed a bioavailability in series [9] (oral, 20 mg/kg) of 21.9%. The Cmax in series [9] (po, 20 mg/kg) stood at 169 ng/mL. The “reduction in serum LDL-C” value in [10] (30 mg/kg oral gavage daily) came to 41.4%. In addition, the “reduction in serum TC” value in [10] (30 mg/kg oral gavage daily) is 36.7%. In [11], the “LDLR expression compared to DMSO” value is 2.06 fold.

As for `CC(C)OC(=O)C(C)(C)Oc1ccc(C(=O)c2ccc(Cl)cc2)cc1` [fenofibrate, reference compound], in series [10] (p.o. 100 mg/kg daily), the “decrease of serum LDL-C” value stood at 79.4% and the “decrease of serum TC” value is 71.3%.
